Source: PMC7391373 (ACS Omega, 2020)

Legend:
[1] = in vitro cytotoxicity, MTT assay, dermal fibroblasts; format: cell-based; details: human, primary culture of normal human dermal fibroblasts
In short: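 HeLa cells and primary normal human dermal fibroblasts (fibroblasts used within seven passages) were kept in DMEM with 10% fetal calf serum and 2 mM glutamine at 37 °C, 5% CO2. Cells were seeded at 5000–10 000 per well; after 24 h they received test compound (10–640 μg) in duplicate for 48 h. MTT (1 mg/mL stock) was added for 1 h, formazan was dissolved in DMSO, and OD was read at 450 nm.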

[2] = system: P. falciparum 3D7 (chloroquine-sensitive); assay: schizont maturation inhibition assay, 3D7 strain; format: cell-based, Plasmodium falciparum
In short: (§1)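 P. falciparum (3D7 chloroquine-sensitive; RKL-9 chloroquine-resistant) was cultured in A+ human erythrocytes in RPMI-1640 with 10% human AB+ serum. Ring-synchronized parasites (2–3% parasitemia, 1.8% final haematocrit) were exposed in duplicate to test compound at 1–16 μg/mL for 48 h at 37 °C, 5% CO2. Positive controls were chloroquine 10 μM and artesunate 2 μM. Schizont inhibition versus controls was scored on Giemsa smears. SI was calculated as CC50 (HeLa/fibroblasts) divided by IC50.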

[3] = system: P. falciparum RKL-9 (chloroquine-resistant); assay: schizont maturation inhibition assay, RKL-9 strain; format: cell-based, Plasmodium falciparum
In short: as §1

[4] = biochemical assays, liver and kidney function tests; format: in vivo, Mus musculus
In short: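 In P. berghei-infected Laca mice (oral dosing once daily D0–D3), blood was collected from the tail vein on day 10 and from survivors on day 28. Serum ALP, SGOT, SGPT and bilirubin (liver) and urea and creatinine (kidney) were measured with commercial diagnostic kits. Data are mean ± SD, five mice per group.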

[5] = acute toxicity; oral administration; cited from earlier work
[6] = system: Plasmodium berghei (NK-65); assay: in vivo suppressive activity, Peter's 4 day test; details: for chemosuppression (%), day 5 / parasitemia (%), day 5 / mean survival time (MST): mice; for parasitemia (%), day 28: surviving mice
In short: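 Peters 4-day suppressive test in Laca Swiss albino mice (6–8 weeks, 25 ± 2 g), five per group. On D0, mice received 1 × 10^6 P. berghei NK-65-infected erythrocytes i.p. Dosing began 1 h post-inoculation, oral, once daily D0–D3 (0.2 mL). Giemsa tail smears were taken 24 h after the last dose. Chemosuppression was calculated from mean parasitemia relative to infected controls. Survival and parasitemia were followed to day 28.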

[7] = system: RAW 264.7 murine macrophage cells; assay: determination of nitric oxide; format: cell-based
[8] = monotherapy 10 mg/kg oral OD D0–D3
[9] = monotherapy 20 mg/kg oral OD D0–D3
[10] = monotherapy 50 mg/kg oral OD D0–D3
[11] = monotherapy 100 mg/kg oral OD D0–D3
[12] = monotherapy 4 mg/kg oral OD D0–D3

SMILES: COC(=O)[C@@H]1Cc2c([nH]c3ccccc23)[C@@H](c2ccc3c(c2)OCO3)N1 [9a, (1R,3S)-methyl 1-(benzo[d][1,3]dioxol-5-yl)-2,3,4,9-tetrahydro-1H-pyrido[3,4-b]indole-3-carboxylate]
- viability at 48 h, 640 μg/mL [1]: 56.5 ± 5.07%
- selectivity index (SI) ([2]; CC50 / IC50 on 3D7): > 10
- IC50 ([2]; Plasmodium falciparum, 3D7, 48 h, 3D7 strain, 48 h): < 1 µg/mL
- inhibition at 1 µg/mL ([2]; Plasmodium falciparum, 3D7, read-out: inhibition (schizont maturation)): > 75%
- selectivity index (SI) ([3]; CC50 / IC50 on RKL-9): > 10
- IC50 ([3]; Plasmodium falciparum, 48 h, RKL-9 strain): < 1 µg/mL
- inhibition at 1 µg/mL ([3]; Plasmodium falciparum, read-out: inhibition (schizont maturation)): > 75%
- levels of renal function biomarkers (creatinine, urea) ([4]; monotherapy 100 mg/kg): within the normal range
- levels of ALP, SGOT, SGPT, and bilirubin ([4]; monotherapy 50 and 100 mg/kg, day 10 and day 28): within normal range
- LD50 [5]: > 4000 mg/kg
- chemosuppression (%), day 5 [6, 8]: 40.49%
- parasitemia (%), day 5 [6, 8]: 17.31 ± 2.40 (n = 5) %
- chemosuppression (%), day 5 [6, 9]: 46.82%
- parasitemia (%), day 5 [6, 9]: 15.47 ± 2.69 (n = 5) %
- chemosuppression (%), day 5 [6, 10]: 64.76%
- parasitemia (%), day 5 [6, 10]: 10.25 ± 4.93 (n = 5) %
- parasitemia (%), day 28 [6, 10]: 3.43 ± 0.51 (n = 2) %
- mean survival time (MST) ([6]; monotherapy 50 mg/kg): 21.8 ± 6.09 days
- chemosuppression (%), day 5 [6, 11]: 91.19%
- parasitemia (%), day 5 [6, 11]: 2.56 ± 1.71 (n = 5) %
- parasitemia (%), day 28 [6, 11]: 2.41 ± 0.97 (n = 3) %
- mean survival time (MST) ([6]; monotherapy 100 mg/kg): 22.6 ± 7.79 days
- nitrite production from macrophages ([7]; 100 μg/mL): comparable to the normal cells

SMILES: C[C@H]1[C@H](OC(=O)CCC(=O)O)O[C@@H]2O[C@@]3(C)CC[C@H]4[C@H](C)CC[C@@H]1[C@@]24OO3 [artesunate, reference compound]
- inhibition at 2 µM ([2]; Plasmodium falciparum, 3D7): 100%
- inhibition at 2 µM ([3]; Plasmodium falciparum): 100%
- chemosuppression (%), day 5 [6, 12]: 94.01%
- parasitemia (%), day 5 [6, 12]: 1.74 ± 0.83 (n = 5) %
- mean survival time (MST) ([6]; monotherapy 4 mg/kg): 18.6 ± 2.19 days
- chemosuppression (%), day 5 [6, 10]: 99.89%
- parasitemia (%), day 5 [6, 10]: 0.03 ± 0.01 (n = 5) %
- parasitemia (%), day 28 [6, 10]: 0 ± 0 (n = 2) %
- mean survival time (MST) ([6]; monotherapy 50 mg/kg): 22.4 ± 5.77 days
- nitrite production from macrophages ([7]; 2 μM): comparable to the normal cells

SMILES: CCN(CC)CCCC(C)Nc1ccnc2cc(Cl)ccc12 (centres unmarked) [chloroquine, reference compound]
- inhibition at 10 µM ([2]; Plasmodium falciparum, 3D7): 96.8%
- inhibition at 10 µM ([3]; Plasmodium falciparum): 96.8%
- chemosuppression (%), day 5 [6, 8]: 94.22%
- parasitemia (%), day 5 [6, 8]: 1.68 ± 1.06 (n = 5) %
- parasitemia (%), day 28 [6, 8]: 0 ± 0 (n = 5) %
